Here are results for one compound from ChEMBL document CHEMBL1123441, “Carrier-linked primaquine in the chemotherapy of malaria” (J Med Chem, 1986).

Where “and” joins values, the source holds several entries; their conditions need not be identical. Equal values may be shown once.

A word on the LD50: it is the dose expected to kill half of the subjects tested.

For data set [1], the system named is Mus musculus. The data set can be described thus: Free and protein-conjugated compound is evaluated for curative effect, at the 14.5 mg/kg. The format is functional. Put shortly:
(§1)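 Female A/J mice (~20 g, groups of 6–8) inoculated via tail vein with 10^4 Plasmodium berghei sporozoites. Drug, conjugate or carrier alone in 0.5 mL PBS given intravenously 2–3 h later; doses as mg primaquine base/kg. Giemsa-stained thin blood smears were read up to day 12, and mice without parasitemia by day 12 were scored cured. An untreated control group was run per experiment. CPD50 came from probit-transformed dose–response data, with results pooled from at least two experiments.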

The subject of data set [2] is Mus musculus. Description: Free and protein-conjugated compound is evaluated for curative effect, at the 9.5 mg/kg. In kind it is functional. In outline: as §1
Data set [3] concerns Mus musculus. The data set can be described thus: Free and protein-conjugated compound is evaluated for curative effect, at the 11 mg/kg. In kind it is functional. In outline: as §1
A short description of data set [4]: Ratio of LD50 (lethal toxicity in mice) to that of CPD50 (therapeutic efficacy). In kind it is organism-based. To be noted: mouse, in vivo. In outline: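 Therapeutic index as LD50/CPD50 (mg primaquine base/kg). LD50 came from probit analysis of deaths after intravenous dosing of noninfected mice, groups of eight. CPD50 came from probit analysis of cure (no parasitemia by day 12) in A/J mice given intravenous drug 2–3 h after intravenous inoculation of 10^4 P. berghei sporozoites.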

The test system of data set [5] is Mus musculus. The data set can be described thus: Free and protein-conjugated compound is evaluated for curative effect, at the 8 mg/kg. The format is functional. In outline: as §1
A short description of data set [6]: (§2) Compound is evaluated for acute lethal toxicity by intravenous administration. In kind it is organism-based. To be noted: mouse, in vivo. In outline: (§3)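 Noninfected mice in groups of eight, given a single intravenous injection of varying doses (mg primaquine base/kg) of free or protein-coupled drug. Highest conjugate dose was limited by solubility.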
The subject of data set [7] is Mus musculus. The data set is described as §2. In kind it is organism-based. To be noted: in vivo. Put shortly:
as §3

The species entered for data set [8] is Mus musculus. The data set can be described thus: Compound is evaluated for therapeutic efficacy. To be noted: in vivo. In kind it is ADME, organism-based. In outline: as §1
In data set [9] the test system is Mus musculus. Description: Free and protein-conjugated compound is evaluated for curative effect, at the 7 mg/kg. The format is functional. In outline: as §1

For the compound `COc1cc(NC(C)CCCN)c2ncccc2c1` (centres undefined) [PRIMAQUINE], the Cure in data set [1] turned out to be 69%; in data set [2], 13%; in data set [3] it was 20%; in data set [5], 13%; in data set [9] it was 0%. For the same compound, the selectivity ratio in data set [4] is 1.2. Further, in data set [6], the 50% lethal dose (LD50) is 16 mg/kg. The compound also registered an LD10 in data set [7] of 13 mg/kg. The CPD50 in data set [8] was 13 mg/kg and 20 mg/kg.
